Experiments:
Format in all cases: functional, cell-based
A549 = experiment: Cytotoxicity against human A549 cells after 72 hrs by MTT assay; settings: A549, 72 h
Outline: (§1)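 Incubation was 72 h at 37 °C in 95% air/5% CO₂. MTT was then added for 4 h and absorbance read at 490 nm. EC₅₀ is the concentration giving 50% growth inhibition versus untreated control; 5-fluorouridine served as reference.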

HepG2 = experiment: Cytotoxicity against human HepG2 cells after 72 hrs by MTT assay; settings: HepG2, 72 h; outline: as §1
[1] = Cytotoxicity against human LAC cells after 72 hrs by MTT assay; outline: as §1
HeLa = experiment: Cytotoxicity against human HeLa cells after 72 hrs by MTT assay; outline: as §1

## CCS[C@@H]1[C@H](SCC)[C@@H](Cn2cc(-c3ccc(OC)cc3)nn2)O[C@H]1n1cc(C)c(=O)[nH]c1=O
A549
  EC50: 38.8 µM
HepG2
  EC50: 22.8 µM
[1]
  EC50: 25.9 µM
HeLa
  EC50: 66 µM

## CCS[C@@H]1[C@H](SCC)[C@@H](Cn2cc(-c3ccccc3)nn2)O[C@H]1n1cc(C)c(=O)[nH]c1=O
A549
  EC50: 31.7 µM
HepG2
  EC50: 65 µM
HeLa
  EC50: 1.89 µM

## CCS[C@@H]1[C@H](SCC)[C@@H](Cn2cc(-c3ccc(C)cc3)nn2)O[C@H]1n1cc(C)c(=O)[nH]c1=O
A549
  EC50: 12.3 µM
HepG2
  EC50: 21.6 µM
[1]
  EC50: ≥ 100 µM
HeLa
  EC50: 77.5 µM

## CCS[C@@H]1[C@H](SCC)[C@@H](Cn2cc(-c3ccc(OC)cc3)nn2)O[C@H]1n1ccc(=O)[nH]c1=O
A549
  EC50: 16.8 µM
HepG2
  EC50: 16.2 µM
[1]
  EC50: 24.3 µM
HeLa
  EC50: 27.7 µM

## CCS[C@@H]1[C@H](SCC)[C@@H](Cn2cc(-c3ccccc3C(F)(F)F)nn2)O[C@H]1n1ccc(=O)[nH]c1=O
A549
  EC50: 19.4 µM
HepG2
  EC50: 30.3 µM
[1]
  EC50: 81.1 µM
HeLa
  EC50: 32.8 µM

## CCS[C@@H]1[C@H](SCC)[C@@H](Cn2cc(-c3ccccc3)nn2)O[C@H]1n1ccc(=O)[nH]c1=O
A549
  EC50: 3.04 µM
HepG2
  EC50: 8.38 µM
HeLa
  EC50: 6.59 µM

## CCS[C@@H]1[C@H](SCC)[C@@H](Cn2cc(COC(C)=O)nn2)O[C@H]1n1ccc(=O)[nH]c1=O
A549
  EC50: ≥ 100 µM
HepG2
  EC50: ≥ 100 µM
[1]
  EC50: ≥ 100 µM
HeLa
  EC50: ≥ 100 µM

## CCS[C@@H]1[C@H](SCC)[C@@H](Cn2cc(-c3cccc(C)c3)nn2)O[C@H]1n1ccc(=O)[nH]c1=O
A549
  EC50: 12.2 µM
HepG2
  EC50: 18.3 µM
[1]
  EC50: 99 µM
HeLa
  EC50: 18.8 µM

## CCS[C@@H]1[C@H](SCC)[C@@H](Cn2cc(-c3ccc(C)cc3)nn2)O[C@H]1n1ccc(=O)[nH]c1=O
A549
  EC50: 6.78 µM
HepG2
  EC50: 19.9 µM
[1]
  EC50: ≥ 100 µM
HeLa
  EC50: 46.7 µM

## CCOC(=O)c1cn(C[C@H]2O[C@@H](n3cc(C)c(=O)[nH]c3=O)[C@H](SCC)[C@@H]2SCC)nn1
A549
  EC50: ≥ 100 µM
HepG2
  EC50: ≥ 100 µM
[1]
  EC50: ≥ 100 µM
HeLa
  EC50: ≥ 100 µM

## CCS[C@@H]1[C@H](SCC)[C@@H](Cn2cc(-c3ccccc3C(F)(F)F)nn2)O[C@H]1n1cc(C)c(=O)[nH]c1=O
A549
  EC50: 7.23 µM
HepG2
  EC50: 22.1 µM
[1]
  EC50: 50.6 µM
HeLa
  EC50: 54.3 µM

## CCS[C@@H]1[C@H](SCC)[C@@H](Cn2cc(-c3cccs3)nn2)O[C@H]1n1cc(C)c(=O)[nH]c1=O
A549
  EC50: 37.3 µM
HepG2
  EC50: ≥ 100 µM
[1]
  EC50: ≥ 100 µM
HeLa
  EC50: 54.9 µM

## CCS[C@@H]1[C@H](SCC)[C@@H](Cn2cc(-c3cccs3)nn2)O[C@H]1n1ccc(=O)[nH]c1=O
A549
  EC50: ≥ 100 µM
HepG2
  EC50: 91.8 µM
[1]
  EC50: 86.5 µM
HeLa
  EC50: ≥ 100 µM

## CCS[C@@H]1[C@H](SCC)[C@@H](Cn2cc(-c3ccccc3)nn2)O[C@H]1n1ccc(N)nc1=O
A549
  EC50: 64 µM
HepG2
  EC50: 57.1 µM
HeLa
  EC50: 33.5 µM

## CCS[C@@H]1[C@H](SCC)[C@@H](Cn2cc(-c3ccc(F)cc3)nn2)O[C@H]1n1cc(C)c(=O)[nH]c1=O
A549
  EC50: ≥ 100 µM
HepG2
  EC50: 22.7 µM
[1]
  EC50: ≥ 100 µM
HeLa
  EC50: 39.5 µM

## O=c1[nH]cc(F)c(=O)[nH]1 [FLUOROURACIL]
A549
  EC50: 100 µM
HepG2
  EC50: 52.4 µM
[1]
  EC50: 43.7 µM
HeLa
  EC50: 79.8 µM

## CCS[C@@H]1[C@H](SCC)[C@@H](Cn2cc(-c3ccc(F)cc3)nn2)O[C@H]1n1ccc(=O)[nH]c1=O
A549
  EC50: 22.9 µM
HepG2
  EC50: 22.6 µM
[1]
  EC50: 72.4 µM
HeLa
  EC50: 37.4 µM

## CCOC(=O)c1cn(C[C@H]2O[C@@H](n3ccc(=O)[nH]c3=O)[C@H](SCC)[C@@H]2SCC)nn1
A549
  EC50: ≥ 100 µM
HepG2
  EC50: ≥ 100 µM
[1]
  EC50: ≥ 100 µM
HeLa
  EC50: ≥ 100 µM
